An excerpt weighted towards active compounds, which were near 4.2% of everything screened.
UPR CHOP act – activators of apoptotic CHOP UPR arm, primary screen, cell-based, CHO-CHOP luciferase reporter, luminescence, uHTS; UPR activation; percent of tunicamycin response over DMSO baseline; activation, % at 10 µM; actives 0.34% (n = 330,000);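 active = at 10 µM dose, activation of 40% or more, normalized to positive control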;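 note: 100% = tunicamycin at 10 µg/mL and 0% = DMSO alone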
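Test system: CHO CHOP reporter cells. Input: 500 CHO-CHOP cells per well. Medium: F12 with 10% FBS. Technique: luciferase luminescence. Measure: percent activation relative to tunicamycin control. Dosing: 10 µM compound, 0.5% DMSO. Timing: 16-18 h cell attachment, then 6 h compound exposure, 37 °C.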
ANO1 block – TMEM16A chloride channel inhibitors, primary screen, cell-based, HTS. AID 588511, 2011. Anoctamin-1 (Mus musculus), Q8BHY3. normalized B-score (activity score, 25-100; higher = stronger inhibition) at 10 µM. actives 1.2% (n = 310,000). HEK293 TMEM16A/YFP iodide influx fluorescence, ionomycin;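 active = ratio plate-corrected score three or more library SD toward inhibition, starting fluorescence score within five deviations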;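 note: score derived from kinetic fluorescence span divided by baseline fluorescence per well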
Target sequence (Q8BHY3 whole entry, looked up): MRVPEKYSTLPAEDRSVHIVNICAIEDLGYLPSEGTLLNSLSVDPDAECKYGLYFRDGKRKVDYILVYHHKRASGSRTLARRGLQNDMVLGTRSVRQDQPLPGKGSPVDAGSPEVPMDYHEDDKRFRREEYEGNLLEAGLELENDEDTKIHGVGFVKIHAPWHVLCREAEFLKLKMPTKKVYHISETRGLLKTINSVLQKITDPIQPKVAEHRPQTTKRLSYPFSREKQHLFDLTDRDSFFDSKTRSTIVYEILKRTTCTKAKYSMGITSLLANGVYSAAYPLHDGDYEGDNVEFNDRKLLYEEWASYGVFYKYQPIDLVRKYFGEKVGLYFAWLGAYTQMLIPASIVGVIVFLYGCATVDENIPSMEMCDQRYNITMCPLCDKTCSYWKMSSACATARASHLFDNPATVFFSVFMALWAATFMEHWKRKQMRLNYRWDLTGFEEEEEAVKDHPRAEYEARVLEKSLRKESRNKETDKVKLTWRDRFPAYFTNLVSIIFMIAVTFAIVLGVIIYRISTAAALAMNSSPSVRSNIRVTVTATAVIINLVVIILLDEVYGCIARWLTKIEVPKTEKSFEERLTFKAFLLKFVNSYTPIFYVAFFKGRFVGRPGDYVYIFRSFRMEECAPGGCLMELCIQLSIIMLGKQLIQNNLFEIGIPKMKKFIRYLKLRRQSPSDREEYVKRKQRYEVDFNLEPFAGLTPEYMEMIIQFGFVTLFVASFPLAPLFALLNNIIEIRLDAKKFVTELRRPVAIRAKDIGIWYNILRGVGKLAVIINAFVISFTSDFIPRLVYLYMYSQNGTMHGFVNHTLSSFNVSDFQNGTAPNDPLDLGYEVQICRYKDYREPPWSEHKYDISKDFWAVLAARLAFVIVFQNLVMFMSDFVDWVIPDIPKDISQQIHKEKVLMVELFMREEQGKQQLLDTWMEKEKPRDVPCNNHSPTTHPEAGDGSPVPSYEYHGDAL
CHOP inh – inhibitors of CHOP promoter induction, primary screen, cell-based, unfolded protein response, luciferase reporter | CHO-K1 CHOP-promoter luciferase, tunicamycin-induced, 15-18 h | inhibition, % at 10 µM | actives 3.8% (n = 220,000) | AID 2732, 2010;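 active = compounds that reduced the stress-induced luciferase reporter signal by more than about 70% of percent inhibition, limit read from the data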;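 note: 0% = tunicamycin plus vehicle and 100% = wells without tunicamycin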
Hep lipid drop – inhibitors of hepatocyte lipid droplet formation, primary screen, imaging, high-throughput imaging, BODIPY stain | inhibition, % at 6.5 µM | actives 0.4% (n = 240,000) | AML12 mouse hepatocytes, oleate lipid droplets;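 active = lipid droplet intensity inhibited by at least 50%, with more than 500 cells counted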
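Assay system: AML12 hepatocytes (mouse) / Also added: 100 µM oleic acid challenge / Times: overnight treatment with compound plus oleate / Detection: high-content imaging of BODIPY-stained droplets and DAPI nuclei / Evaluation: % inhibition of lipid droplet signal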
TMEM16A act – TMEM16A chloride channel activators or potentiators, primary screen, cell-based, HTS | HEK293 TMEM16A/YFP-H148Q/I152L, iodide quench fluorescence; hits give low values | B-score at 10 µM | Anoctamin-1 (Mus musculus), Q8BHY3 | actives 0.3% (n = 340,000);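 active = fluorescence-ratio B-score plate-corrected deviation score at least 3 library SD below zero, with starting fluorescence score within 5 deviations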;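 note: channel opened by trigger with iodide after compound preincubation; score built on the fluorescence ratio of max minus min over baseline; more negative score means more quench and so TMEM16A activation or potentiation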
XBP1 UPR activ – activators of adaptive XBP1 UPR arm, primary screen, cell-based, CHO-XBP1 luciferase reporter, luminescence, uHTS; activation, % at 20 µM; actives 0.33% (n = 330,000); IRE1-XBP1 UPR activation; percent of tunicamycin response, DMSO as zero;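 active = versus positive control, 20 µM dose yields 30% or more activation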;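 note: 100% = tunicamycin at 10 µg/mL and 0% = DMSO only wells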
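Assay system: CHO-XBP1 luciferase reporter cells; Schedule: 6 h treatment, 37 °C; Detection: glow luminescence from Steady-Glo reagent; Benchmarks: high control tunicamycin 10 µg/mL final, low control DMSO vehicle only.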
Starred values were filed as active, the others as inactive; i = inactive; . = no result shown.

SMILES | UPR CHOP act | ANO1 block | CHOP inh | Hep lipid drop | TMEM16A act | XBP1 UPR activ
CC(C)(C)c1ccc(NC(=O)CNC2CCCc3ccccc32)cc1 (centres undefined) | -0.4 | i | 91.4* | 2.8 | i | 0.9
CCc1noc(C)c1C(=O)Nc1ccc(C(F)(F)F)cc1 | -0.3 | i | . | 6.3 | i | -6.1
O=C(N/N=C/c1ccc(Cl)cc1)c1cc(-c2cccnc2)nc2ccccc12 | 0.2 | i | 83.9* | -107.1 | i | 7.3
CCCCOC1(c2ccccc2)OC(=O)c2ccccc21 (centres undefined) | 2.3 | i | 81.3* | . | i | -2.5
CCC(=O)c1ccc(OCC(=O)Nc2ccccc2N2CCCCC2)cc1 | 0.8 | i | . | -9.8 | i | 1.2
COc1ccc(C(=O)N2CCN(c3cccc(C)c3C)CC2)cc1S(=O)(=O)NC1CC1 | 1.2 | . | . | . | i | 0.1
O=C(CSc1nnc(SCc2ccc(Cl)cc2)s1)N/N=C/c1ccc(Cl)cc1Cl | 3.4 | i | 73.3* | 9.8 | i | 70.1*
CN(c1cccc(NC(=O)CCSc2ccccc2)c1)S(C)(=O)=O | 0.8 | i | 39.8 | 15.3 | i | 2.6
COc1ccc(N2CCN(C(=O)CSc3nnc4n3C(C)(C)Cc3ccccc3-4)CC2)cc1 | -1.3 | 25* | 31.0 | -15.9 | i | -2.3
CC1(C)CC[C@]2(C(=O)O)CC[C@]3(C)C(=CC[C@@H]4[C@@]5(C)CC[C@H](O[C@@H]6O[C@H](C(=O)O)[C@@H](O)[C@H](O[C@@H]7OC[C@H](O)[C@H](O)[C@H]7O)[C@H]6O)C(C)(C)[C@@H]5CC[C@]43C)[C@@H]2C1 | 2.3 | . | . | . | -16.9* | 3.5
O=C(NNC(=O)c1ccc2ccccc2c1)c1cccc(Br)c1 | . | . | . | . | i | .
O=C(COC(=O)c1cc(Br)ccc1Cl)NC(=O)NCc1ccccc1 | -1.6 | i | -6.5 | -14.5 | i | -0.4
NCCNS(=O)(=O)c1cccc2cnccc12 | . | . | 8.0 | . | . | .
CN(CC(=O)NCCc1ccccc1)S(=O)(=O)c1cccs1 | 0.6 | i | 42.3 | . | -5.4* | -1.9
O=C(CCl)N1c2ccccc2OCC1c1ccccc1 (centres undefined) | 21.5 | i | 106.0* | -0.6 | i | -4.9
Cc1ccccc1C(=O)NC=C1C(=O)OC(C)(C)OC1=O | -0.8 | i | 32.4 | 4.8 | i | -0.3
COc1ccc(OC)c2c1C(=O)C(Cl)=C(Cl)C2=O | -7.7 | i | 106.1* | 9.9 | i | -10.6
CCOc1ccc(S(=O)(=O)n2cc(-c3ccccc3)c(N)n2)cc1 | 1.3 | i | 14.0 | . | i | 3.1
Cc1ccc2oc3c(c(=O)c2c1)C(c1cccc(Br)c1)N(Cc1ccco1)C3=O (centres undefined) | . | . | 80.9* | . | i | .
CCCCOc1ccc(C(=O)N/C(=C/C=C/c2ccccc2)C(=O)NCCO)cc1 | 0.4 | i | 7.9 | -35.8 | i | 6.1
O=C(NNC(=S)NCc1ccco1)c1cccs1 | -2.2 | i | -16.1 | -21.5 | i | -2.8
CN(Cc1ccccc1)C(=O)c1ccc(NC(=O)C2CCN(C(=O)OC(C)(C)C)CC2)cc1 | 2.3 | . | . | . | i | -3.8
O=C(CSCc1ccc(Cl)cc1)N/N=C/c1ccccc1 | -1.0 | i | -9.6 | 0.8 | i | 0.4
CCN(c1ccccc1)S(=O)(=O)c1cc(C(=O)Nc2ccc(F)c(F)c2)ccc1F | 3.6 | i | 70.8* | -6.7 | i | 5.3
CN(C)c1ccc(CNC(=O)CCS(=O)(=O)c2ccc3c(c2)oc(=O)n3C)cc1 | 1.3 | i | . | -7.7 | i | -1.9
SMILES | UPR CHOP act | ANO1 block | CHOP inh | Hep lipid drop | TMEM16A act | XBP1 UPR activ
NC(=O)c1c(NC(=O)C2c3ccccc3Oc3ccccc32)sc2c1CCCCC2 | 2.5 | i | 73.8* | -22.9 | i | 0.1
Cc1cc(C)cc(NC(=O)C(NCCN2CCOCC2)c2ccccc2)c1 (centres undefined) | -0.9 | i | 8.4 | 0.0 | i | -1.4
CC1(C)C(=O)N(c2ccccc2Cl)C(=O)c2ccccc21 | 1.0 | i | . | 3.7 | i | 7.2
Cn1cccc1Cc1nnc(SCC(=O)Nc2cccc(Cl)c2)n1-c1ccc(F)cc1 | -0.3 | i | 75.0* | -20.0 | i | -0.5
O=C(Nc1ccccc1)c1ccccc1OS(=O)(=O)c1ccccc1 | 3.2 | i | . | -4.6 | i | -1.9
Cc1cc2cc(CCNC(=O)c3ccc(S(=O)(=O)N4CCOCC4)cc3)c(=O)[nH]c2cc1C | -2.8 | i | 70.6* | . | i | -2.4
C#CCOCCOCCOCCNc1nc(N2CCN(C(=O)CCCCCCCCCCNC(=O)[C@H](CCCCN)n3cc(C)nn3)CC2)nc(N2CCN(C(=O)CCCCCCCCCCNC(=O)[C@@H]([C@H](C)CC)n3cc(CCCCCN)nn3)CC2)n1 | -1.5 | 25* | . | . | -18.3* | 8.9
CC(C)(C)C(=O)/C=C1\NC(=O)CS1 | -0.8 | i | -6.7 | 7.6 | i | -1.9
O=C(c1cc(-c2ccc(Cl)cc2)n(-c2ccc(Cl)cc2)n1)N1CCOCC1 | -2.0 | i | 73.3* | . | i | 1.9
Cc1ccc(C(=O)N[C@@H](Cc2ccccc2)C(=O)N2CCC3(CC2)NCCc2[nH]cnc23)cc1C | 1.7 | i | . | 1.4 | -49.6* | -5.8
ClC(Cl)c1nnc(-c2ccccc2)c(-c2c[nH]c3ccccc23)n1 | 0.6 | i | 80.2* | -22.9 | i | -0.8
CN(N)c1ccc2c(C(F)(F)F)cc(C(F)(F)F)nc2n1 | 0.5 | i | 10.4 | -7.5 | i | 1.9
CCC(=O)NC1=C(NC(C)c2ccccc2)C(=O)c2ccccc2C1=O (centres undefined) | -1.5 | i | 3.1 | 5.9 | i | 0.7
O=C(NC(=S)Nn1cnc2c(cnn2-c2ccccc2)c1=O)c1ccc(Oc2ccccc2)cc1 | -2.6 | i | 73.4* | 17.5 | i | -1.2
O=C(C1CCN(S(=O)(=O)c2cccc3nsnc23)CC1)N1CC=C(c2ccccc2)CC1 | -1.7 | 25* | 47.1 | . | i | -2.2
Cc1ccc(-c2onc3ccc(C4(C)OCCO4)cc23)cc1 | 1.9 | i | 85.7* | -4.4 | i | 2.7
Cc1ccc(C2(C)NC(=O)N(CC(=O)NC(=O)NC(C)C)C2=O)cc1 (centres undefined) | -2.0 | i | . | 0.7 | i | -1.9
CN1CCc2c(sc3c2C(=O)NC(c2cn(Cc4ccccc4)c4ccccc24)N3)C1 (centres undefined) | 0.1 | i | 78.6* | -50.1 | i | 4.4
CC(C)(C)c1nc(N2CCN(C(=O)c3ccco3)CC2)c2nnn(Cc3ccccc3)c2n1 | 0.4 | i | 76.5* | . | i | -0.8
CCOc1cc(C)c(C(C)C)cc1S(=O)(=O)n1ccc(C)n1 | 0.7 | i | 77.3* | -9.7 | i | -1.1
COc1ccc(C(=O)Nc2ccc(N3CCN(C(=O)c4ccccc4C)CC3)cc2)cc1 | 0.5 | i | . | 1.0 | i | -3.7
